# ChEMBL document CHEMBL3621107, “Ring fusion strategy for synthesis and lead optimization of sulfur-substituted anthra[1,2-c][1,2,5]thiadiazole-6,11-dione derivatives as promising scaffold of antitumor agents” (Eur J Med Chem, 2015)
# pIC50: −log10 of the molar value.
# Experiments:
# Malme-3M = assay: Cytotoxicity against human MALME-3M cells assessed as cell growth at 10 uM after 48 hrs by SRB assay relative to control; format: functional; details: read-out: Activity
# How it was run: (§1)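 First-stage NCI-60 screen by the NCI Developmental Therapeutics Program. Each compound was tested once at a single concentration of 10 μM against the 60-cell-line panel. Growth percentage was reported for each cell line.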
# SK-MEL-2 = assay: Cytotoxicity against human SK-MEL-2 cells assessed as cell growth at 10 uM after 48 hrs by SRB assay relative to control; format: functional; details: SK-MEL-2, 48 h, read-out: Activity
# How it was run: (§2)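 First-stage NCI DTP one-dose screen against the 60 human tumour cell line panel. Compounds were tested at a single 10 μM level, and results are given as growth percentage.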
# SK-MEL-28 = assay: Cytotoxicity against human SK-MEL-28 cells assessed as cell growth at 10 uM after 48 hrs by SRB assay relative to control; format: functional; details: SK-MEL-28, 48 h, read-out: Activity; how it was run: as §2
# UACC-257 = assay: Cytotoxicity against human UACC257 cells assessed as cell growth at 10 uM after 48 hrs by SRB assay relative to control; format: functional; details: UACC-257, 48 h, read-out: Activity
# How it was run: (§3)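 NCI-60 one-dose screen run by NCI DTP: each cell line exposed to a single 10 µM dose, and percentage growth recorded against untreated growth.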
# UACC-62 = assay: Cytotoxicity against human UACC62 cells assessed as cell growth at 10 uM after 48 hrs by SRB assay relative to control; format: functional; details: UACC-62, 48 h, read-out: Activity; how it was run: as §3
# OVCAR-5 = assay: Cytotoxicity against human OVCAR5 cells assessed as cell growth at 10 uM after 48 hrs by SRB assay relative to control; format: functional; details: OVCAR-5, 48 h, read-out: Activity; how it was run: as §2
# OVCAR-8 = assay: Cytotoxicity against human OVCAR8 cells assessed as cell growth at 10 uM after 48 hrs by SRB assay relative to control; format: functional; details: OVCAR-8, 48 h, read-out: Activity; how it was run: as §2
# NCI/ADR-RES = assay: Cytotoxicity against human NCI/ADR-RES cells assessed as cell growth at 10 uM after 48 hrs by SRB assay relative to control; format: functional; details: read-out: Activity; how it was run: as §2
# SK-OV-3 = assay: Cytotoxicity against human SKOV3 cells assessed as cell growth at 10 uM after 48 hrs by SRB assay relative to control; format: functional; details: SK-OV-3, 48 h, read-out: Activity; how it was run: as §2
# 786-0 = assay: Cytotoxicity against human 786-0 cells assessed as cell growth at 10 uM after 48 hrs by SRB assay relative to control; format: functional; details: 786-0, 48 h, read-out: Activity; how it was run: as §1
# SN12C = assay: Cytotoxicity against human SN12C cells assessed as cell growth at 10 uM after 48 hrs by SRB assay relative to control; format: functional; details: read-out: Activity; how it was run: as §2
# TK-10 = assay: Cytotoxicity against human TK10 cells assessed as cell growth at 10 uM after 48 hrs by SRB assay relative to control; format: functional; details: TK-10, 48 h, read-out: Activity; how it was run: as §3
# UO-31 = assay: Cytotoxicity against human UO31 cells assessed as cell growth at 10 uM after 48 hrs by SRB assay relative to control; format: functional; details: UO-31, 48 h, read-out: Activity; how it was run: as §3
# MCF7 = assay: Cytotoxicity against human MCF7 cells assessed as cell growth at 10 uM after 48 hrs by SRB assay relative to control; format: functional; details: MCF7, 48 h, read-out: Activity; how it was run: as §1
# MDA-MB-231 = assay: Cytotoxicity against human MDA-MB-231 cells assessed as cell growth at 10 uM after 48 hrs by SRB assay relative to control; format: functional; details: MDA-MB-231, 48 h, read-out: Activity; how it was run: as §2
# PC-3 = assay: Cytotoxicity against human PC3 cells after 48 hrs by SRB assay; format: functional, cell-based; details: PC-3, 48 h
# How it was run: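 Second-stage NCI-60 panel run by the NCI Developmental Therapeutics Program, covering nine tumour subpanels. Five concentrations were tested: 0.01, 0.1, 1, 10 and 100 μM. Percentage growth at each level was plotted against log10 drug concentration. GI50, TGI and LC50 were read from these dose-response curves. Subpanel MID values were divided into the full-panel MID to give selectivity ratios.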
# HL-60(TB) = assay: Cytotoxicity against human HL-60(TB) cells assessed as cell growth at 10 uM after 48 hrs by SRB assay relative to control; format: functional; details: HL-60, 48 h, read-out: Activity
# How it was run: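 NCI Developmental Therapeutics Program 60-cell-line screen, first stage: a single dose of 10 μM against the panel, reported as percentage growth.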
# SR = assay: Cytotoxicity against human SR cells assessed as cell growth at 10 uM after 48 hrs by SRB assay relative to control; format: functional; details: read-out: Activity; how it was run: as §3
# A549 = assay: Cytotoxicity against human A549 cells assessed as cell growth at 10 uM after 48 hrs by SRB assay relative to control; format: functional; details: A549, 48 h, read-out: Activity; how it was run: as §1
# HOP-62 = assay: Cytotoxicity against human HOP62 cells assessed as cell growth at 10 uM after 48 hrs by SRB assay relative to control; format: functional; details: HOP-62, 48 h, read-out: Activity; how it was run: as §1
# NCI-H226 = assay: Cytotoxicity against human NCI-H226 cells assessed as cell growth at 10 uM after 48 hrs by SRB assay relative to control; format: functional; details: NCI-H226, 48 h, read-out: Activity; how it was run: as §2
# NCI-H23 = assay: Cytotoxicity against human NCI-H23 cells assessed as cell growth at 10 uM after 48 hrs by SRB assay relative to control; format: functional; details: NCI-H23, 48 h, read-out: Activity; how it was run: as §2
# NCI-H460 = assay: Cytotoxicity against human NCI-H460 cells assessed as cell growth at 10 uM after 48 hrs by SRB assay relative to control; format: functional; details: NCI-H460, 48 h, read-out: Activity; how it was run: as §2
# COLO 205 = assay: Cytotoxicity against human COLO205 cells assessed as cell growth at 10 uM after 48 hrs by SRB assay relative to control; format: functional; details: COLO 205, 48 h, read-out: Activity; how it was run: as §1
# HCT-116 = assay: Cytotoxicity against human HCT116 cells assessed as cell growth at 10 uM after 48 hrs by SRB assay relative to control; format: functional; details: HCT-116, 48 h, read-out: Activity; how it was run: as §1
# HCT-15 = assay: Cytotoxicity against human HCT15 cells assessed as cell growth at 10 uM after 48 hrs by SRB assay relative to control; format: functional; details: HCT-15, 48 h, read-out: Activity; how it was run: as §1
# KM12 = assay: Cytotoxicity against human KM12 cells assessed as cell growth at 10 uM after 48 hrs by SRB assay relative to control; format: functional; details: KM12, 48 h, read-out: Activity; how it was run: as §1
# SF-295 = assay: Cytotoxicity against human SF295 cells assessed as cell growth at 10 uM after 48 hrs by SRB assay relative to control; format: functional; details: SF-295, 48 h, read-out: Activity; how it was run: as §2
# SF-539 = assay: Cytotoxicity against human SF539 cells assessed as cell growth at 10 uM after 48 hrs by SRB assay relative to control; format: functional; details: SF-539, 48 h, read-out: Activity; how it was run: as §2
# SNB-19 = assay: Cytotoxicity against human SNB19 cells assessed as cell growth at 10 uM after 48 hrs by SRB assay relative to control; format: functional; details: SNB-19, 48 h, read-out: Activity; how it was run: as §3
Compound,growth at 10 µM (Malme-3M) [%],growth at 10 µM (SK-MEL-2) [%],growth at 10 µM (SK-MEL-28) [%],growth at 10 µM (UACC-257) [%],growth at 10 µM (UACC-62) [%],growth at 10 µM (OVCAR-5) [%],growth at 10 µM (OVCAR-8) [%],growth at 10 µM (NCI/ADR-RES) [%],growth at 10 µM (SK-OV-3) [%],growth at 10 µM (786-0) [%],growth at 10 µM (SN12C) [%],growth at 10 µM (TK-10) [%],growth at 10 µM (UO-31) [%],growth at 10 µM (MCF7) [%],growth at 10 µM (MDA-MB-231) [%],pIC50 (PC-3),growth at 10 µM (HL-60(TB)) [%],growth at 10 µM (SR) [%],growth at 10 µM (A549) [%],growth at 10 µM (HOP-62) [%],other results
CSc1ccc(Sc2cc3c(c4nsnc24)C(=O)c2ccccc2C3=O)cc1,105,89.3,120,110,111,108,97.4,91.8,102,110,98,128,67.6,82.9,78.8,< 4.82,105,96.3,105,102,growth at 10 µM (NCI-H226): 79.7%; growth at 10 µM (NCI-H23): 81.5%; growth at 10 µM (NCI-H460): 106%; growth at 10 µM (COLO 205): 117%; growth at 10 µM (HCT-116): 102%; growth at 10 µM (HCT-15): 112%; growth at 10 µM (KM12): 100%; growth at 10 µM (SF-295): 98.9%; growth at 10 µM (SF-539): 96.5%; growth at 10 µM (SNB-19): 102%
O=C1c2ccccc2C(=O)c2c1cc(Sc1cc(Cl)ccc1Cl)c1nsnc21,94.3,101,123,119,94.1,109,85.1,83.1,84.1,67.5,96.7,112,91.5,85.2,82.4,< 4.82,72.7,41.1,103,63.2,growth at 10 µM (NCI-H226): 112%; growth at 10 µM (NCI-H23): 74.6%; growth at 10 µM (NCI-H460): 101%; growth at 10 µM (COLO 205): 110%; growth at 10 µM (HCT-116): 81.9%; growth at 10 µM (HCT-15): 92.8%; growth at 10 µM (KM12): 101%; growth at 10 µM (SF-295): 78.9%; growth at 10 µM (SF-539): 88.7%; growth at 10 µM (SNB-19): 84.4%
O=C1c2ccccc2C(=O)c2c1cc(Sc1ccc(F)cc1F)c1nsnc21,39.5,51.8,79.5,43.9,53.3,110,0.32,-26.2,92.6,3.74,9.12,112,70.3,6.58,-9.73,4.83,-37.7,0.2,112,58.5,growth at 10 µM (NCI-H226): 88.8%; growth at 10 µM (NCI-H23): 9.53%; growth at 10 µM (NCI-H460): 83.6%; growth at 10 µM (COLO 205): 104%; growth at 10 µM (HCT-116): -63.1%; growth at 10 µM (HCT-15): 45.8%; growth at 10 µM (KM12): 51.8%; growth at 10 µM (SF-295): 68.8%; growth at 10 µM (SF-539): 58.8%; growth at 10 µM (SNB-19): 87.3%
Cc1cc(C)cc(Sc2cc3c(c4nsnc24)C(=O)c2ccccc2C3=O)c1,102,108,112,116,103,107,92.2,97.5,97.5,98.2,105,132,69.1,75.8,99.2,< 4.82,73.7,78.4,107,91,growth at 10 µM (NCI-H226): 88%; growth at 10 µM (NCI-H23): 90.4%; growth at 10 µM (NCI-H460): 105%; growth at 10 µM (COLO 205): 106%; growth at 10 µM (HCT-116): 92.3%; growth at 10 µM (HCT-15): 90.9%; growth at 10 µM (KM12): 105%; growth at 10 µM (SF-295): 91.1%; growth at 10 µM (SF-539): 94.9%; growth at 10 µM (SNB-19): 107%
